The labels stand for the following.
B1: NELF-E aptamer (parent)
chain: CCCAACGACUGCCGAGCGAGAUUACGCUUGAGCGCCCCACUGAGGAUGCCCACGGGCGAUUGGGGCACGG

Variants of B1 are the subject of this data set. Kind of data set: HiTS-RAP. The settings on record: with NELF-E (Drosophila). An outline of the steps:
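Kd came from weighted Hill fits to the first binding curve, with intensities normalised to sequencing intensity and averaged per sequence, keeping only fits whose variance was below 1,000,000. That curve was imaged on an Illumina GAIIx flowcell, where sequenced aptamer DNA templates with a T7 promoter and ter site had been transcribed in situ by T7 RNA polymerase and halted by GST-Tus (30 minutes, 37°C). Before each image, clusters equilibrated for 30 minutes at room temperature with NELF-E-mOrange at 0.064 to 1000 nM in HEPES binding buffer.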
Broadly, the Kd is the equilibrium constant for the complex coming apart. CCCAACGACGGCCGAGCGAGAUUACGCUUGAGCGCCCAACUGAGGAUGCCCACGGGCGAUUGGGGCACGG: the Kd stood at 39.8 nM.
Take CCCAACGACGGCCGAGCGAGAUUACGCUUGAGCGCCCGACUGAGGAUGCCCACGGGCGAUUGGGGCACGG: the Kd came to 7 nM.
On to CCCAACGACGGCCGAGCGAGAUUACGCUUGAGCGCACCACUGAGGAUGCCCACGGGCGAUUGGGGCACGG, for which the Kd is 9.48 nM.
With CCCAACGACGGCCGAGCGAGAUUACGCUUGAGCGCUCCACUGAGGAUGCCCACGGGCGAUUGGGGCACGG, the Kd is 6.99 nM.
Turning to CCCAACGACGGCCGAGCGAGAUUACGCUUGAGCGCGCCACUGAGGAUGCCCACGGGCGAUUGGGGCACGG, the dissociation constant Kd was found to be 6.55 nM.
As for CCCAACGACGGCCGAGCGAGAUUACGCUUGAGGGCCCCACUGAGGAUGCCCACGGGCGAUUGGGGCACGG, the Kd came out at 5.96 nM.
On to CCCAACGACGGCCGAGCGAGAUUACGCUUGAGAGCCCCACUGAGGAUGCCCACGGGCGAUUGGGGCACGG, for which the Kd is 5.76 nM.
In the case of CCCAACGACGGCCGAGCGAGAUUACGCUUGAGUGCCCCACUGAGGAUGCCCACGGGCGAUUGGGGCACGG it was 5.07 nM; in that of CCCAACGACGGCCGAGCGAGAUUACGCUUGAGCGCCCCACUGAGGAUGCCCCCGGGCGAUUGGGGCACGG, 5.8 nM; in that of CCCAACGACGGCCGAGCGAGAUUACGCUUGAGCGCCCCACUGAGGAUGCCCGCGGGCGAUUGGGGCACGG, 4.22 nM.
As to CCCAACGACGGCCGAGCGAGAUUACGCUUGAGCGCCCCACUGAGGAUGCCCUCGGGCGAUUGGGGCACGG, the dissociation constant (Kd) was 14.9 nM.
As to CCCAACGACCGGCGAGCGAGAUUACGCUUGAGCGCCCCACUGAGGAUGCCCACGGGCGAUUGGGGCACGG, the Kd was 5.94 nM.
Take CCCAACGACCGCCGAGCGAGAGUACGCUUGAGCGCCCCACUGAGGAUGCCCACGGGCGAUUGGGGCACGG: the Kd turned out to be 5.75 nM.
As to CCCAACGACGGCCGAGCGAGAUUACGCUUGAGCGCCCCUCUGAGGAUGCCCACGGGCGAUUGGGGCACGG, the dissociation constant Kd was found to be 24.6 nM.
For CCCAACGACGGCCGAGCGAGAUUACGCUUGAGCGCCCCCCUGAGGAUGCCCACGGGCGAUUGGGGCACGG, the Kd amounted to 19.7 nM.
Turning to CCCAACGACGGCCGAGCGAGAUUACGCUUGAGCGCCCCGCUGAGGAUGCCCACGGGCGAUUGGGGCACGG, the Kd stood at 10.1 nM.
In the case of CCCAACGACGGCCGAGCGAGAUUAGGCUUGAGCGCCCCACUGAGGAUGCCCACGGGCGAUUGGGGCACGG it was 5.26 nM; in that of CCCAACGACGGCCGAGCGAGAUUAUGCUUGAGCGCCCCACUGAGGAUGCCCACGGGCGAUUGGGGCACGG, 5.86 nM.
In the case of CCCAACGACGGCCGAGCGAGAUUAAGCUUGAGCGCCCCACUGAGGAUGCCCACGGGCGAUUGGGGCACGG, the Kd stood at 4.07 nM.
On to CCCAACGACGGCCGAGCGAGAUUACGCUUGAGCGCCCCACUGAGGAUGCCCACGGGCGAUUGGGGCUCGG, for which the Kd was 6.91 nM.
On to CCCAACGACGGCCGAGCGAGAUUACGCUUGAGCGCCCCACUGAGGAUGCCCACGGGCGAUUGGGGCCCGG, for which the Kd is 5.03 nM.
CCCAACGACGGCCGAGCGAGAUUACGCUUGAGCGCCCCACUGAGGAUGCCCACGGGCGAUUGGGGCGCGG: the Kd was 5.45 nM.
As to CCCAACGACCGCCGAGCGAGAUUACGCUUGAGCGCCCCACUGAGGAUGCCCACGGGCGAUCGGGGCACGG, the Kd stood at 41.4 nM.
For the variant CCCAACGACCGCCGAGCGAGAUUACGCUUGAGCGCCCCACUGAGGAUGCCCACGGGCGAUAGGGGCACGG, the Kd was 33.1 nM.
With CCCAACGACGGCCGAGGGAGAUUACGCUUGAGCGCCCCACUGAGGAUGCCCACGGGCGAUUGGGGCACGG, the Kd came out at 4.78 nM.
As to CCCAACGACGGCCGAGUGAGAUUACGCUUGAGCGCCCCACUGAGGAUGCCCACGGGCGAUUGGGGCACGG, the Kd turned out to be 4.88 nM.
On to CCCAACGACGGCCGAGAGAGAUUACGCUUGAGCGCCCCACUGAGGAUGCCCACGGGCGAUUGGGGCACGG, for which the Kd turned out to be 5.07 nM.
In the case of CCCAACGACGGCCGAGCGAGAUUACGCUUGAGCGCCCCACUGAGGAUGCCCACGGGCGAUUGGGGCACGG, the Kd stood at 4.49 nM.
With CCCAACGACCGCCGAUCGAGAUUACGCUUGAGCGCCCCACUGAGGAUGCCCACGGGCGAUUGGGGCACGG, the Kd was 5.14 nM.
Regarding CCCAACGACGGCCGUGCGAGAUUACGCUUGAGCGCCCCACUGAGGAUGCCCACGGGCGAUUGGGGCACGG, the Kd was 5.99 nM.
As for CCCAACGACGGCCGCGCGAGAUUACGCUUGAGCGCCCCACUGAGGAUGCCCACGGGCGAUUGGGGCACGG, the Kd is 3.77 nM.
In the case of CCCAACGACGGCCGGGCGAGAUUACGCUUGAGCGCCCCACUGAGGAUGCCCACGGGCGAUUGGGGCACGG it was 4.72 nM.
In the case of CCCAACGACCGCCGAGCGAGAUUACGCUUGAGCGCCCCACUGAGGAUGCCCACGGGUGAUUGGGGCACGG it was 4.92 nM; in that of CCCAACGACGGCCGAGCGAGAUUACGCUUGAGCGCCCCACUGAGGAUGCCCACGGGCGUUUGGGGCACGG, 71.4 nM; in that of CCCAACGACGGCCGAGCGAGAUUACGCUUGAGCGCCCCACUGAGGAUGCCCACGGGCGGUUGGGGCACGG, 57.3 nM.
For the variant CCCAACGACCUCCGAGCGAGAUUACGCUUGAGCGCCCCACUGAGGAUGCCCACGGGCGAUUGGGGCACGG, the Kd was determined as 5.91 nM.
Consider CCCAACGACCGCGGAGCGAGAUUACGCUUGAGCGCCCCACUGAGGAUGCCCACGGGCGAUUGGGGCACGG, for which the Kd was found to be 5.55 nM.
For the variant CCCAACGACGGCCGAGCGAGAUUACGCUUGAGCGUCCCACUGAGGAUGCCCACGGGCGAUUGGGGCACGG, the Kd is 16.3 nM.

Source of the values: the RNAGym collection of RNA variant scans (doi:10.1038/nmeth.2970).
